Laboratory results taken from ChEMBL document CHEMBL1125493, “HIV-1 neutralization and tumor cell proliferation inhibition in vitro by simplified analogues of pyrido[4,3,2-mn]thiazolo[5,4-b]acridine marine alkaloids” (J Med Chem, 1992).

Assays:
MT4 [1] = assay: Cytotoxic effect in cultured MT-4 lymphocytes at a concentration of 100 ug/mL (0.2900 uM/mL).; format: functional, Homo sapiens
How it was run: (§1)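 MT-4 cells at 5 × 10^4 cells/well, 1 mL total, cultured with compound diluted in RPMI 1640 with 10% FBS, 10 mM HEPES, penicillin/streptomycin and 2 mM glutamine, at 37 °C under 5% CO2. Viability was scored by trypan blue exclusion on days 4 and 7, in triplicate, as % viable cells.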

[2] = system: Human immunodeficiency virus 1; assay: Inhibitory effect (100 uM) against HIV-1 in human peripheral blood monocyte cells(PBMC) (EC50 ->34.5 ug/mL); format: functional
MT4 [3] = assay: Cytotoxic effect in cultured MT-4 lymphocytes at a concentration of 10 ug/mL (0.0290 uM/mL).; format: functional, Homo sapiens; how it was run: as §1
MT4 [4] = assay: Cytotoxic effect in cultured MT-4 lymphocytes at a concentration of 2 ug/mL (0.0060 uM/mL).; format: functional, Homo sapiens; how it was run: as §1
[5] = system: Human immunodeficiency virus 1; assay: Inhibitory effect against HIV-1 induced cytopathic effects(HIV-1 neutralization) in MT-4 lymphocytes at a concentration of 100 ug/mL (0.2900 uM/mL).; format: functional
How it was run: (§2)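 HIV-1 Molt IIIB (~2 × 10^4 TCID50 in 100 μL) preincubated 1 h at 37 °C with a single compound dose, then added to MT-4 cells (5 × 10^5 cells/well, 1 mL). Cultured at 37 °C, 5% CO2. Viable cells counted by trypan blue exclusion on days 4 and 7. Triplicates; % viable cells. Controls: infected cells (positive), uninfected cells (negative).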

MCF7 [6] = assay: […] breast tumor cell proliferation inhibition by the compound in vitro at a concentration of 6.0 uM.; format: functional, Homo sapiens
How it was run: (§3)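 Breast tumor cells treated with specified compound concentrations in RPMI-1640 in 1% agar with 5% FBS for 1 week. Viability compared with a control given distilled water in place of drug; 5-fluorouracil as standard cytotoxic drug. Reported as concentration-dependent cell survival.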

MT4 [7] = assay: Protection of MT-4 lymphocytes by the compound against HIV-1 infectivity in vitro at a concentration of 12.5 ug/mL (0.038 uM/mL); format: functional, Homo sapiens
How it was run: (§4)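 Virus (HIV-1 Molt IIIB, ~2 × 10^4 TCID50) preincubated with compound 1 h at 37 °C, 5% CO2. Then added to MT-4 cells (5 × 10^5 cells/well) and cultured at 37 °C. Trypan blue viability counts taken on days 4 and 7, triplicate at each concentration. Controls were infected and uninfected cells. Reported as % viable (surviving) MT-4 cells.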

[8] = system: Human immunodeficiency virus 1; assay: Inactivation of HIV-MoltIIIB strain in MT-4 lymphocytes in vitro at a concentration of 100 ug/mL (0.30 uM/mL).; format: functional
How it was run: (§5)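 Compound (50 μL) was mixed with 50 μL of HIV-1 Molt IIIB or HIV-MN inoculum in RPMI 1640 for 1 h at room temperature. The mixture was added to 5 × 10^4 MT-4 cells and kept 7 days at 37 °C, 5% CO2. MTT (5.0 mg/mL) was added for 4 h, the reaction was stopped with 0.04 N HCl/2-propanol, and OD was read at 570 nm. % inactivation was calculated from OD relative to uninfected cells and untreated virus, mean of three.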

COLO 320DM [9] = assay: COLO 320DM colon tumor cell proliferation inhibition by the compound in vitro at a concentration of 6.0 uM.; format: functional, Homo sapiens
How it was run: (§6)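 Tumor cells grown in RPMI-1640 in 1% agar with 5% fetal bovine serum, exposed to the specified concentrations for 1 week. Viability was assessed against a control given distilled water in place of drug. 5-Fluorouracil served as the positive cytotoxic standard. Results are reported as concentration-dependent cell survival.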

[10] = system: Human immunodeficiency virus 1; assay: Protection of MT-4 lymphocytes by the compound against HIV-1 infectivity in vitro at a concentration of 400 ug/mL (1.20 uM/mL); format: functional; how it was run: as §4
[11] = Calu3 lung tumor cell proliferation inhibition by the compound in vitro at a concentration of 6.0 uM.; format: functional, Homo sapiens; how it was run: as §6
MCF7 [12] = assay: […] breast tumor cell proliferation inhibition by the compound in vitro at a concentration of 60 uM.; format: functional, Homo sapiens; how it was run: as §3
MT4 [13] = assay: Cytotoxic effect in cultured MT-4 lymphocytes at a concentration of 100 ug/mL (0.3000 uM/mL).; format: functional, Homo sapiens; how it was run: as §1
MT4 [14] = assay: Protection of MT-4 lymphocytes by the compound against HIV-1 infectivity in vitro at a concentration of 50 ug/mL (0.150 uM/mL); format: functional, Homo sapiens; how it was run: as §4
[15] = system: Human immunodeficiency virus 1; assay: Inactivation of HIV-MN strain in MT-4 lymphocytes in vitro at a concentration of 100 ug/mL (0.30 uM/mL).; format: functional; how it was run: as §5
COLO 320DM [16] = assay: COLO 320DM colon tumor cell proliferation inhibition by the compound in vitro at a concentration of 0.6 uM.; format: functional, Homo sapiens; how it was run: as §6
[17] = Calu3 lung tumor cell proliferation inhibition by the compound in vitro at a concentration of 0.6 uM.; format: functional, Homo sapiens; how it was run: as §6
MCF7 [18] = assay: […] breast tumor cell proliferation inhibition by the compound in vitro at a concentration of 0.6 uM.; format: functional, Homo sapiens; how it was run: as §3
[19] = system: Human immunodeficiency virus 1; assay: Inactivation of HIV-MoltIIIB strain in MT-4 lymphocytes in vitro at a concentration of 400 ug/mL (1.2u M/mL).; format: functional; how it was run: as §5
[20] = system: Human immunodeficiency virus 1; assay: Inhibitory effect (100 uM) against HIV-1 in human peripheral blood monocyte cells(PBMC) (EC50 ->32.5 ug/mL); format: functional
[21] = system: Human immunodeficiency virus 1; assay: Inactivation of HIV-MoltIIIB strain in MT-4 lymphocytes in vitro at a concentration of 200 ug/mL (0.60 uM/mL).; format: functional; how it was run: as §5
[22] = system: Human immunodeficiency virus 1; assay: Inactivation of HIV-MN strain in MT-4 lymphocytes in vitro at a concentration of 200 ug/mL (0.60 uM/mL).; format: functional; how it was run: as §5
[23] = system: Human immunodeficiency virus 1; assay: Inhibitory effect against HIV-1 induced cytopathic effects(HIV-1 neutralization) in MT-4 lymphocytes at a concentration of 100 ug/mL (0.3000 uM/mL).; format: functional; how it was run: as §2
[24] = system: Human immunodeficiency virus 1; assay: Percent inhibition of HIV-1 binding to H-9 cells at a concentration of 100(ug/mL).; format: functional
How it was run: (§7)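 HIV-1 Molt IIIB (50 μL) incubated overnight with compound at 100 μg/mL, then with uninfected H-9 cells 2 h at 37 °C. Washed; stained with HIV-positive human serum (1:100) then FITC anti-human IgG (1:10), 30 min at 4 °C each. Formaldehyde-fixed (0.5%) and analysed by flow cytometry for % virus bound and % binding inhibition.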

[25] = system: Human immunodeficiency virus 1; assay: Protection of MT-4 lymphocytes by the compound against HIV-1 infectivity in vitro at a concentration of 100 ug/mL (0.30 uM/mL); format: functional; how it was run: as §4
[26] = system: Human immunodeficiency virus 1; assay: Protection of MT-4 lymphocytes by the compound against HIV-1 infectivity in vitro at a concentration of 200 ug/mL (0.60 uM/mL); format: functional; how it was run: as §4
[27] = system: Human immunodeficiency virus 1; assay: Inactivation of HIV-MN strain in MT-4 lymphocytes in vitro at a concentration of 400 ug/mL (1.20 uM/mL).; format: functional; how it was run: as §5
MT4 [28] = assay: Protection of MT-4 lymphocytes by the compound against HIV-1 infectivity in vitro at a concentration of 25 ug/mL (0.075 uM/mL); format: functional, Homo sapiens; how it was run: as §4
MT4 [29] = assay: Cytotoxic effect in cultured MT-4 lymphocytes at a concentration of 10 ug/mL (0.0300 uM/mL).; format: functional, Homo sapiens; how it was run: as §1
[30] = system: Human immunodeficiency virus 1; assay: Percent HIV-1 bound to H-9 cells at a concentration of 100(ug/mL).; format: functional; how it was run: as §7
COLO 320DM [31] = assay: COLO 320DM colon tumor cell proliferation inhibition by the compound in vitro at a concentration of 60 uM.; format: functional, Homo sapiens; how it was run: as §6
[32] = Calu3 lung tumor cell proliferation inhibition by the compound in vitro at a concentration of 60 uM.; format: functional, Homo sapiens; how it was run: as §6
MT4 [33] = assay: Cytotoxic effect in cultured MT-4 lymphocytes at a concentration of 2 ug/mL (0.0080 uM/mL).; format: functional, Homo sapiens; how it was run: as §1

Nc1nc2cc3c(O)c4ccccc4nc3cc2[nH]1
Viability (MT4 [1]): 81.5% | Inhibition [2]: 33% | Viability (MT4 [3]): 88.8% | Viability (MT4 [4]): 90% | Viability [5]: 12.5%

O=C([O-])CSc1ccc2c(c1)c(=O)c1ccccc1n2C1CC1.[Na+]
Viability (MCF7 [6]): 86% | Survival (MT4 [7]): 77.3% | Inactivation [8]: 3.9% | Viability (COLO 320DM [9]): 108% | Survival [10]: 86% | Viability [11]: 73% | Viability (MCF7 [12]): 44% | Viability (MT4 [13]): 100% | Survival (MT4 [14]): 89.2% | Inactivation [15]: 11.3% | Viability (COLO 320DM [16]): 107% | Viability [17]: 104% | Viability (MCF7 [18]): 91% | Inactivation [19]: 23.3% | Inhibition [20]: 29% | Inactivation [21]: 23.5% | Inactivation [22]: 10% | Viability (MT4 [4]): 96.6% | Viability [23]: 83.7% | Inhibition [24]: 13.8% | Survival [25]: 83.7% | Survival [26]: 81.3% | Inactivation [27]: 11.6% | Survival (MT4 [28]): 85.5% | Viability (MT4 [29]): 96% | Bound [30]: 28.7% | Viability (COLO 320DM [31]): 87% | Viability [32]: 44%

Cc1nc2cc3nc4ccccc4cc3cc2s1.Cl
Viability (MT4 [33]): 85%
